Rows were chosen to be rich in hits. Some 5.6% of all compounds tested hit in one or more screens of this group.
aDG glyco act: alpha-DG glycosylation activation; Pro5-aDG cells, alpha-DG glycosylation AlphaScreen (IIH6); 0% Pro5, 100% B10-LARGE cell signal; activation, % at 10 µM; hit rate 0.22% among 360,000;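 active = activation of at least 8% versus controls, or a plate z-score of at least 8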;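 note: Pro5 are CHO cells carrying HIG-tagged alpha-DG that lacks glycosylation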
NR3A LBD binder: modulators (binders) of human NR3A ligand-binding domain; NR3A LBD differential scanning fluorimetry, Tm shift; 0% = protein alone, 100% = glycine-bound protein; Tm shift relative to glycine control, % at 25 µM; hit rate 2.5% among 340,000; AID 1259313;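 active = melting temperature shift of at least 10% of the positive control shift, at one fixed dose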
UPR CHOP act: activators of apoptotic arm of unfolded protein response (CHOP) | CHO-CHOP luciferase reporter, UPR activation, luminescence; percent of tunicamycin response over DMSO baseline | activation, % at 10 µM | hit rate 0.34% among 330,000 | AID 449763;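 active = at 10 µM dose, activation of 40% or more, normalized to positive control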
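Assay system: CHO-CHOP cells, stable luciferase reporter of PERK-eIF2a-CHOP signalling / Buffer or medium: F12 plus 10% serum / Compound dosing: one dose, 10 µM in 0.5% DMSO / Times: 6 h compound treatment, 37 °C / Technique: luciferase luminescence / Read-out: % reporter activation, DMSO baseline versus tunicamycin full activation / Benchmarks: tunicamycin and DMSO controls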
CHOP inh: blocks CHOP induction under ER stress; CHO-K1 CHOP-promoter luciferase, tunicamycin-induced, 15-18 h; inhibition, % at 10 µM; hit rate 3.8% among 220,000; AID 2732;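 active = compounds that reduced the stress-induced luciferase reporter signal by more than about 70% of percent inhibition, limit read from the data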
XBP1 UPR activ: activators of adaptive arm of unfolded protein response (XBP1) | activation, % at 20 µM | CHO-XBP1 luciferase reporter, IRE1-XBP1 UPR activation, luminescence; percent of tunicamycin response, DMSO as zero | hit rate 0.33% among 330,000;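 active = versus positive control, 20 µM dose yields 30% or more activation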
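Material: IRE1-XBP1 luciferase reporter CHO line / Quantity: one thousand reporter cells per well / Buffer or medium: F12 with 10% serum / Compound: 20 µM single concentration, DMSO 1% / Times: 6 h treatment, 37 °C / Detection: Steady-Glo luciferase glow luminescence, 10 min after reagent addition / Benchmarks: tunicamycin high, DMSO low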
MPTP inh: blocks calcium-induced mitochondrial swelling; inhibition, % at 10 µM; isolated mouse mitochondria, Ca2+ swelling absorbance, 30 min; hit rate 1.4% among 360,000; AID 602449;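 active = inhibition of 50% or more, scaled per plate between neutral and stimulator controls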
CHOP confirm: confirmation of CHOP induction inhibitors. shares compounds with CHOP inh. CHO-CHOP promoter luciferase reporter, tunicamycin-induced, luminescence. inhibition, % at 10 µM. hit rate 45% among 2,100;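 active = mean of three repeat readings of reporter signal inhibition above a set limit, cut at about 70% in these data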
Of the large screens only hits and unclear results are named; the others gave an inactive call (follow-up assays come after a bar, where shown).

COC(=O)c1cccc(NC(=O)NC23CC4CC(CC(C4)C2)C3)c1	CHOP inh 101 | CHOP confirm inactive
C=CCc1ccc(OCC(O)CN2CCN(c3ccccc3)CC2)c(OC)c1 (stereo not given)	none (no result: CHOP inh)
C=CCc1cc(C)ccc1OCC(O)CN1CCN(c2ccccc2)CC1 (stereo not given)	CHOP inh 106.1 | CHOP confirm 95.9
COc1ccc(-c2ccc(-c3nc4ccc(C)cn4c3NC3CCCCC3)cc2OC)cc1	none (no result: CHOP inh)
CC/C(=N/O)c1cnnc(SC)n1	none
O=C(NCCc1ccccc1)C1CCC(CNc2nc(=S)[nH]c3ccccc23)CC1 (stereo not given)	CHOP inh 103.8 | CHOP confirm inactive
CCCCCC(=O)N1C[C@@H](n2cc(-c3ccc(F)cc3)nn2)[C@H](O)C[C@@H]1c1ccc(OC)cc1	none (no result: NR3A LBD binder, UPR CHOP act, CHOP inh, XBP1 UPR activ)
CC(C)(C)OC(=O)NCCc1nnc(S(=O)(=O)Cc2ccc(Cl)cc2Cl)o1	CHOP inh 106 | CHOP confirm 129
C=C(C)COc1ccc(-c2[nH]ncc2Oc2cccc(OC)c2)c(O)c1	CHOP inh 103.0 | CHOP confirm inactive
COc1ccc(OCC(O)CNC(=O)c2ccc(Br)cc2)cc1 (stereo not given)	none
CC(=O)c1c(COC(=O)c2ccc(F)cc2)nc2ccccc2[n+]1[O-]	none
O=C(Nc1ccc(Oc2c(F)c(F)c(F)c(F)c2F)cc1)OC1CCN2Cc3ccccc3N=C12 (stereo not given)	CHOP inh 100 | CHOP confirm 125
CC1CCCCC1NC(=O)CN1C(=O)COc2ccccc21 (stereo not given)	none (no result: CHOP inh)
O=C(c1nnsc1S(=O)(=O)c1ccc(Cl)cc1)N1CCOCC1	CHOP inh 102 | CHOP confirm 95
CC(=O)Nc1cc2nn(-c3ccccc3)nc2cc1Cl	none
Cc1ccc(NC(c2ccccc2)c2nc3ccccc3[nH]c2=O)cc1 (stereo not given)	CHOP inh 101.5 | CHOP confirm inactive
Cc1nc(C)c(C(=O)NCc2ccc(Cl)cc2)o1	none
Cc1ccc(NC(=O)CSC2=C(C#N)C(c3ccco3)C3=C(CC(C)(C)CC3=O)N2)cc1 (stereo not given)	CHOP inh 100 | CHOP confirm inactive
O=S(=O)(Nc1c(S(=O)(=O)c2ccccc2)c2nc3ccccc3nc2n1C1CCCCC1)c1ccccc1	CHOP inh 105.7 (no result: UPR CHOP act, XBP1 UPR activ) | CHOP confirm inactive
Cn1nc(-c2ccc(C(=O)Nc3ccc(F)cc3)cc2)c2ccccc2c1=O	CHOP inh 100.6 | CHOP confirm inactive
CCCC1S/C(=N/N=C/c2ccco2)NC1=O (stereo not given)	none
COc1ccc2oc(=O)c(-c3cn4ccc(C)cc4n3)cc2c1	CHOP inh 97.1 | CHOP confirm inactive
O/N=C/c1cc(Cl)ccc1OCc1ccccc1Cl	CHOP inh 107.2 | CHOP confirm inactive
O=C(Nc1ccccn1)c1cc(-c2cccnc2)nc2ccc(Br)cc12	CHOP inh 103.0 | CHOP confirm inactive
COc1ccc(-n2nc3ccc(N)cc3n2)cc1Cl	none (no result: CHOP inh)
COC(=O)/C=C/S(=O)(=O)c1ccc(NC(C)=O)cc1	none (no result: CHOP inh) | CHOP confirm inactive
Cc1ccc(-n2ncc(Br)c(Br)c2=O)cc1	CHOP inh 105 (no result: UPR CHOP act, XBP1 UPR activ) | CHOP confirm 121
CC(C)C(=O)N1CCN(c2ccccc2NC(=O)c2ccco2)CC1	none (no result: CHOP inh)
C[C@H]1CN([C@@H](C)CO)C(=O)CCCn2nncc2CO[C@@H]1CN(C)S(=O)(=O)c1cn(C)cn1	none (no result: NR3A LBD binder, UPR CHOP act, CHOP inh, XBP1 UPR activ)
O=C(O)/C=C/C(=O)Nc1ccc(OC(F)(F)F)cc1	none
O=C(O)c1cccc(S(=O)(=O)Nc2ccc(N3CCCCC3)cc2)c1	none (no result: CHOP inh)
CCN(CC)c1ccc(NC(=O)c2cccnc2)c(C)c1	none
Cn1c(=O)c2nc(NCc3ccccc3)cnc2n(C)c1=O	none
COc1cc(-c2nc3cnccn3c2Nc2ccc(C)cc2)ccc1O	none
O=C(CCC(=O)c1ccc(Br)cc1)Nc1cccc(C(F)(F)F)c1	CHOP inh 108.0 | CHOP confirm inactive
OC(CSc1c(Cl)cccc1Cl)CN1CCN(c2ccccc2F)CC1 (stereo not given)	CHOP inh 97.2 | CHOP confirm inactive
CC(=O)NCCNc1nc2cc(-c3ccsc3)sc2c(=O)n1C	none (no result: NR3A LBD binder, UPR CHOP act, CHOP inh, XBP1 UPR activ)
C=CC[C@@H]1C=C[C@H](O/N=C/c2ccc(C(=O)N3[C@H](c4ccc(C)cc4)[C@@H](C)CC[C@H]3C(=O)OC)cc2)[C@@H](CO)O1	none (no result: aDG glyco act, NR3A LBD binder, MPTP inh)
COc1cc(/C=C/C(=O)OC2CC3CCC2(C)C3(C)C)ccc1O (stereo not given)	CHOP inh 99.7 | CHOP confirm 102.5
CC(C)(C)NC(=O)CSc1ncnc2c1cnn2-c1ccccc1	none (no result: CHOP inh)
CCC(=O)Nc1nn(C)c2nc3c(C)cccc3cc12	none
C=C(C)COc1ccc(-c2[nH]ncc2Oc2ccccc2OCC)c(O)c1	NR3A LBD binder 11.1, CHOP inh 107.0 | CHOP confirm 106.6
O=C(CCl)N(c1ccccc1)c1c[nH]c2ccccc12	none (no result: CHOP inh) | CHOP confirm inactive
O=C1C(N2CCOCC2)=C(n2nnc3ccccc32)C(=O)c2ccccc21	none (no result: CHOP inh) | CHOP confirm 94.7
Cc1cc(=O)[nH]c(-n2nc(C)c(Oc3ccccc3O)c2C)n1	none
CC(C)(C)c1cc(CN2CCCC(O)C2)c(O)c(C(C)(C)C)c1 (stereo not given)	CHOP inh 107.2 | CHOP confirm 108.7
CC(C)(C)c1ccc(O)c(N=Cc2cc(Br)ccc2O)c1	CHOP inh 98 | CHOP confirm 112
N#Cc1ccccc1S(=O)(=O)c1ccccc1C(=O)Nc1ccccc1	none
CCOc1cc(C(=O)CSc2nnc(CNc3ccc(Cl)cc3)o2)ccc1NC(=O)CC	CHOP inh 105.1 | CHOP confirm 112.4
CCCOc1ccc(/C=N/NC(=S)Nc2ccccc2[N+](=O)[O-])c(O)c1	NR3A LBD binder 11.6, CHOP inh 100.6 (no result: aDG glyco act, UPR CHOP act, XBP1 UPR activ, MPTP inh) | CHOP confirm inactive
COc1ccc(-c2onc(C)c2-c2cscn2)c(O)c1	none
CN(C)c1ccc(-c2nc3ccccn3c2/N=C/c2ccc(Br)cc2)cc1	NR3A LBD binder 24.0, CHOP inh 98.4 | CHOP confirm 74.9
CCN1CCN(S(=O)(=O)c2ccc(Cl)c(C(=O)NCc3nc4ccccc4[nH]3)c2)CC1	none (no result: CHOP inh)
CC(NC(=O)COc1ccccc1)C(c1ccccc1)N1CCN(C)CC1 (stereo not given)	CHOP inh 98.3 | CHOP confirm inactive

Assay outcomes deposited in PubChem BioAssay by several laboratories.
